Screening results from PubChem.
Most compounds without a hit are left out; they make up all but 9% or so of the library.
M1 ag – activates the M1 muscarinic receptor; CHO-M1 cells, Fluo-4 calcium fluorescence, agonist mode; stronger effect = higher value; B-score at 10 µM; hit rate 3% among 64,000; AID 626;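 active = fluorescence rise, raw or as B-score row- and column-corrected plate score, outside the 99.7% band of its plate's samples, either direction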
Htt clearance – compounds clearing mutant huntingtin protein; HeLa Exon1htt(103Q)mCFP, aggregate imaging; zero = plate's median compound well; inhibition, % at 1.5 µM; hit rate 0.42% among 47,000;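 active = inhibition of aggregate fluorescence above about 70%, also judged a hit by eye on the cell image, limit read from the data, passing the limit was not always enough; inconclusive = no rule stated for this call; inactive = not judged a hit on image review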;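 note: cells exposed to compound for three days before fixation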
AP complement – orthogonal test for alternative complement pathway inhibitors | Human serum alternative complement pathway, LPS-coated ELISA, C3 deposition; tested in compound mixtures | inhibition, % at 5 µM | hit rate 0.08% among 62,000 | AID 1235;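 active = inhibition above 30% in each of the two pooled mixtures holding the compound, so the lower value exceeds 30%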;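 note: 0% = serum in Mg-EGTA without compound and 100% = EDTA serum blank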
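Test system: human serum complement alternative pathway, C3 deposition onto LPS / Medium: Mg2+-EGTA GVB++ buffer containing human serum at 1:15 dilution / Probe or stimulus: Plate-bound LPS / Times: 1 h at 37 °C / Signal: ELISA with HRP anti-human C3 antibody, TMB substrate, absorbance 450 nm / Measure: percent inhibition / Repeats: two pool placements per compound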
D1 allo mod – allosteric modulators of human D1 dopamine receptor. B-score at 10 µM. AID 641. hit rate 5.9% among 58,000. P21728. HEK293 D1, CRE-luciferase, dopamine EC30 potentiation; actives deviate in either direction;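 active = luminescence count or its row- and column-corrected plate score outside the 99.7% band of the plate's sample wells, on either side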
Target sequence (P21728 whole entry, looked up): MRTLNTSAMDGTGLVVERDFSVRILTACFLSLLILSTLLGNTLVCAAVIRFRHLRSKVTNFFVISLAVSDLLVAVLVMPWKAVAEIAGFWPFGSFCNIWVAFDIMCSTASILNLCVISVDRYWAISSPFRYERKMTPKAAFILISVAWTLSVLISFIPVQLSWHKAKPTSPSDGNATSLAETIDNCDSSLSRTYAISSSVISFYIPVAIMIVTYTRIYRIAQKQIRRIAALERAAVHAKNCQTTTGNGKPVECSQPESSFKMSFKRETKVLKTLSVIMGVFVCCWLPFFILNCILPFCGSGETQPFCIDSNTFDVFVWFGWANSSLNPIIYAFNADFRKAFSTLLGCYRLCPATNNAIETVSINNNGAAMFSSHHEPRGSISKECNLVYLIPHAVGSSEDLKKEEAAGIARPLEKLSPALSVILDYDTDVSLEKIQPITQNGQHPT
M1 antagonist – antagonists of rat M1 muscarinic receptor; P08482; CHO-M1 cells, Fluo-4 calcium, ACh EC80 antagonist mode; stronger effect = lower value; B-score at 10 µM; hit rate 3.4% among 64,000;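 active = calcium fluorescence response, raw or row-and-column corrected B-score, differing from the plate sample mean either way at a set confidence level, mostly lower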
M1 agonist conf – confirmation of rat M1 muscarinic receptor agonists; shares compounds with M1 ag; CHO-M1 cells, Fluo-4 calcium fluorescence, agonist mode; actives lie on both sides; fluorescence change (max-min) at 10 µM; hit rate 19% among 1,700;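 active = fluorescence change differs from the solvent-only DMSO control mean at a set confidence level in both duplicate runs; inconclusive = differs from solvent-only control mean in just one of two runs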;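 note: an EC20 dose of acetylcholine follows compound addition during the same imaging run; raw fluorescence intensity difference in instrument units with no normalization to controls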
M4 agonist ctr – activates rat M4 receptor in counter-screen for M1 agonists; shares compounds with M1 ag; CHO M4/Gqi5 cells, Fluo-4 calcium fluorescence, agonist mode; actives lie on both sides; hit rate 9% among 1,700; AID 1741; fluorescence change (max-min) at 10 µM;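 active = fluorescence change differing from the plate's solvent-only control wells at 99.7% confidence in both duplicates, whether higher or lower; inconclusive = differs from solvent controls in only one of two duplicates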
Active calls of the source: *; ? = inconclusive; . = no result given.

SMILES | M1 ag | Htt clearance | AP complement | D1 allo mod | M1 antagonist | others
O=c1[nH]c(=O)n(-c2ccc(F)cc2)c(O)c1C=Nc1ccccc1N1CCCC1 | 4.25* | -9.4 | -1.6 | -0.0916 | 0.0997 | M1 agonist conf=-2.11;M4 agonist ctr=?
C=CCn1c(O)c(C=Nc2ccc(N(CC)CC)cc2)c(=O)[nH]c1=O | 17* | . | 10.1 | . | -0.00932 | M1 agonist conf=15.4;M4 agonist ctr=17.7
CCC(=NCCCN(CC)CC)c1c(O)n(-c2ccccc2)c(=O)[nH]c1=O | -1.38 | -53.0 | 35.9* | -0.219 | -0.687
O=C(c1cc(-c2ccccc2)nc2ccccc12)N1CCC2(CC1)OCCO2 | 4.26* | 7.2 | -3.0 | 1.1 | -0.033 | M1 agonist conf=-16.5;M4 agonist ctr=-41.9
FC(F)(F)C1=NC(C(F)(F)F)=NP(N2CCOCC2)(N2CCOCC2)=N1 | -0.52 | . | 13.9 | 0.242 | -1.03
Cn1nc(-c2ccc(OCC(=O)N3CCN(Cc4ccccc4)CC3)cc2)c2ccccc2c1=O | 5.4* | -255.2 | . | 0.752 | -2.01* | M1 agonist conf=?;M4 agonist ctr=-72.2
CCNCC1(c2ccc(OC)c(OC)c2)CCCC1 | 46.6* | . | 5.4 | 0.554 | -15.4* | M1 agonist conf=-7.68;M4 agonist ctr=-26.9
CN1C(=O)N(C)C(=O)C(CCc2ccncc2)(Cc2ccc3c(c2)OCO3)C1=O | -0.428 | . | 24.4 | 0.248 | -0.699
Cn1c2ccccc2c2c(C(=O)N3CCC4(CC3)OCCO4)cn(C3CCCC3)c(=O)c21 | 14.4* | 8.3 | 10.6 | -0.0133 | -0.729 | M1 agonist conf=-4.01;M4 agonist ctr=-26.4
Cc1ccc2c(c1)C1CN(C)CCC1N2C(=O)COc1ccc(S(=O)(=O)N2CCOCC2)cc1 (centres undefined) | 0.998 | . | 14.5 | . | -0.337
Cn1ncnc2c(=O)n(C)c(=O)nc1-2 | -0.277 | . | 13.4 | -6.49* | -0.0419
COc1ccc(C2SCC(=O)Nc3c2c(=O)[nH]n3C2CCCCC2)cc1 (centres undefined) | -0.553 | 30.4 | . | . | 0.8
CCCCCCn1c(O)c(C=NC2CCN(Cc3ccccc3)CC2)c(=O)[nH]c1=O | -0.623 | . | 10.7 | -2.98* | -1.25
O=C(Cc1ccccc1)N1CCN(Cc2c[nH]c3ccccc23)CC1 | 1.16 | 6.8 | 41.8* | 0.0394 | -0.484
Cc1ccc(S(=O)(=O)NC(CC(=O)N2CCC3(CC2)OCCO3)c2ccco2)cc1 (centres undefined) | 0.375 | 6.0 | 5.5 | 0.508 | 1.68
CCOC(=O)C1=C(C)OC(N)=C(C#N)C12C(=O)Nc1ccc(C)cc12 (centres undefined) | 0.0314 | . | 4.7 | -0.654 | -0.767
Cn1c(O)c(C=NCCOc2ccc(Cl)cc2)c(=O)n(C)c1=O | -1.73 | . | 11.4 | 2.49 | 0.07
CN1CCN(C(=O)COc2ccc(-c3nc4ccccc4s3)cc2)CC1 | -0.206 | -23.8 | 16.0 | -4.44* | -0.177
O=c1[nH]c(=O)n(C2CCCCCC2)c(O)c1C=NCCCN1CCOCC1 | -0.311 | -19.5 | 16.8 | -0.0298 | -0.522
Cc1cc2c(C(F)(F)F)cc(=O)oc2c2c1NCCC2 | 205* | . | 1.0 | 1.91 | -0.524 | M1 agonist conf=1315*;M4 agonist ctr=1119*
CC1=CC(C)C(COC(N)=O)(COC(N)=O)C(C)C1 (centres undefined) | -0.743 | . | 13.7 | -1.36* | 0.33
Cc1ccccc1-n1c(O)c(C=NCCN2CCOCC2)c(=O)[nH]c1=O | 0.0267 | -16.7 | -1.4 | -0.598 | -1.04
O=c1[nH]c(=O)n(-c2cccc(Cl)c2)c(O)c1/C=N/c1ccccn1 | -0.382 | 10.2 | 5.9 | 0.968 | 0.174
Cn1c(O)c(C=NCCN2CCN(C(=O)c3ccccc3)CC2)c(=O)n(C)c1=O | 0.376 | . | 22.6 | -7.4* | -0.137
CC1(C)C2CC=C(CN3CCOCC3)C1C2 (centres undefined) | 0.04 | 36.5 | 19.6 | -1.52 | -1.34
SMILES | M1 ag | Htt clearance | AP complement | D1 allo mod | M1 antagonist | others
CN(C)c1ccc(P(=S)(N(C)C)N(C)C)cc1 | -0.557 | . | -3.1 | 0.557 | 0.71
Cc1cc(OC(=O)CCNC(=O)OC(C)(C)C)c2c3c(c(=O)oc2c1)CCC3 | 7.1* | -4.1 | 7.7 | -0.638 | -1.32
CC(C)NS(=O)(=O)c1ccc(OCC(=O)N2CCN(C)CC2)cc1 | 0.806 | . | 13.9 | -0.0759 | 0.378
CCOP(=S)(OCC)c1ccc(N(C)C)cc1 | 2.97* | -29.7 | -19.9 | -0.498 | -0.382
COCCn1cc(C(=O)N2CCC3(CC2)OCCO3)c2c3ccccc3n(C)c2c1=O | -1.02 | -9.6 | 22.0 | 0.0151 | -0.235
C=Cn1c(P(=S)(N2CCOCC2)N2CCOCC2)cc2c1CCCC2 | -0.276 | . | -17.1 | -0.49 | 0.584
O=c1[nH]c(=O)n(CCC2=CCCCC2)c(O)c1C=NCCN1CCNCC1 | 0.542 | -13.2 | -14.9 | -0.734 | 0.199
Cc1c2ccncc2c(C)c2c1[nH]c1ccccc12 | 34.6* | . | -18.2 | -0.18 | -0.425
N=Cc1c(O)n(-c2cccc(Cl)c2)c(=O)[nH]c1=O | 2.5* | -72.1 | 0.5 | 0.745 | -0.738
O=C1NC(=O)N(C2CCCCC2)C(=O)C1C1c2ccccc2C(=O)N1Cc1ccccc1 (centres undefined) | 0.58 | -5.5 | -3.3 | 0.286 | 0.33
Nc1c(C(=O)NCCN2CCOCC2)c2nc3ccccc3nc2n1Cc1ccco1 | 6.7* | -2.4 | -8.3 | -0.372 | -0.00242
COCCNC(=O)c1c(N)n(Cc2ccco2)c2nc3ccccc3nc12 | . | 12.5 | . | . | .
CC(=NCCCN1CCOCC1)c1c(O)[nH]c(=O)[nH]c1=O | 1.48* | 24.0 | 11.1 | -0.469 | 0.413 | M1 agonist conf=?;M4 agonist ctr=-73
O=C(c1cnn2c(C(F)(F)F)cc(-c3ccccc3)nc12)N1CCC2(CC1)OCCO2 | . | 31.0 | . | . | .
CCCS(=O)(=O)N1CCC(C(=O)N2CCC3(CC2)OCCO3)CC1 | -0.421 | . | 12.7 | 1.18 | -0.325
COC(=O)C1C2c3ccccc3OC1(C)N=c1s/c(=C/c3cn(C)nc3C)c(=O)n12 (centres undefined) | -1.01 | . | 14.3 | -4.19* | 0.848
CC(=NCCCN1CCOCC1)c1c(O)n(Cc2ccccc2)c(=O)[nH]c1=O | 0.245 | -7.2 | 11.6 | 0.0933 | -0.448
CC(C(N)=O)N1CC(c2ccc(Cl)cc2)CC1=O (centres undefined) | 0.0332 | . | 11.1 | 0.822 | 0.573
CN(C)c1ccc(N=Cc2c(O)n(CCC3=CCCCC3)c(=O)[nH]c2=O)cc1 | 7.92* | -16.8 | 4.3 | -0.475 | -1.05 | M1 agonist conf=?;M4 agonist ctr=12.9
Nc1ccccc1C(=O)OCCOc1ccccc1 | 0.758 | . | 18.7 | -4.36* | 0.308
CCCS(=O)(=O)N1CCCC(C(=O)N2CCC3(CC2)OCCO3)C1 (centres undefined) | 1.95* | -35.0 | 5.8 | 0.221 | 0.878 | M1 agonist conf=-6.59;M4 agonist ctr=-10.4
CCC(CC)N1CCN(C(=O)Cc2ccccc2)CC1 | . | -14.0 | . | . | .
CCN(CC)c1ccc(N=Cc2c(O)n(CCC3=CCCCC3)c(=O)[nH]c2=O)cc1 | 109* | . | 12.7 | 0.32 | -0.648 | M1 agonist conf=578*;M4 agonist ctr=627*
O=c1[nH]c(=O)n(CCC2=CCCCC2)c(O)c1C=NC1CCN(Cc2ccccc2)CC1 | -1.05 | . | 24.1 | -0.961 | -0.0755
